From ChEMBL document CHEMBL1137731, “Cytotoxicity and TOP1-targeting activity of 8- and 9-amino derivatives of 5-butyl- and 5-(2-N,N-dimethylamino)ethyl-5H-dibenzo[c,h][1,6]naphthyridin-6-ones” (Eur J Med Chem, 2009) come the findings set out here.

Broadly, the IC50 is the concentration that gives 50% inhibition.

For one assay, the species on record is Homo sapiens. Briefly: Inhibition of human recombinant topoisomerase 1 expressed in Escherichia coli assessed as drug level causing 10% mediated DNA cleavage relative to topotecan. In short, it runs like this: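 Recombinant human TOP1, expressed in E. coli as a T7-system fusion protein, was incubated with drug and 3′-end-labelled plasmid YepG for 30 min at room temperature. Reactions were stopped with SDS and proteinase K (1 h, 37 °C), alkali-denatured, and run on a neutral agarose gel. The read-out was the concentration giving 10% cleavage, expressed relative to topotecan set at 1.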

The next assay relates to P388. Briefly: Cytotoxicity against mouse P388 cells by MTT method. The assay is classed as functional, cell-based. In short, it runs like this: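 MTT assay with P388 mouse leukaemia cells grown in suspension at 37 °C, 5% CO2, in RPMI with 10% heat-inactivated FBS, 2 mM L-glutamine and penicillin/streptomycin. Cells were exposed continuously to varying drug concentrations for 4 days, with a drug-free control, and MTT was read at day 4. The IC50 came from at least two assays, each in six replicate wells.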
On the technique in general: Tetrazolium assays rely on reduction of a dye to a coloured formazan, in cell work by metabolically active cells.

Assay [1] is described as follows: Cytotoxicity against human KB3-1 cells by MTT method. The assay is classed as functional, cell-based. The conditions noted are these: KB 3-1.
Assay [2] is described as follows: Cytotoxicity against multidrug resistant human KBV1 cells overexpressing MDR1 by MTT method. The conditions noted are these: KB-V1. The assay is classed as functional, cell-based.
The nature of assay [3]: Cytotoxicity against multidrug resistant human KBH5.0 cells overexpressing BCRP by MTT method. The conditions noted are these: KBH5.0 cell. The assay is classed as functional, cell-based.
In another assay the test system is RPMI8402 (human). The experiment in a line: Cytotoxicity against human RPMI8402 cells by MTT method. The conditions noted are these: RPMI-8402.

Take `CCCCn1c(=O)c2ccc([N+](=O)[O-])cc2c2cnc3cc4c(cc3c21)OCO4`: in the assay listed under Homo sapiens, the Activity was above 10. Further, the IC50 in the assay on P388 is 700 nM; in assay [1], 310 nM; in assay [2] it was 850 nM; in assay [3], 360 nM; in the assay with RPMI8402 (human), 480 nM.
On to `CC[C@@]1(O)C(=O)OCc2c1cc1n(c2=O)Cc2cc3c(CN(C)C)c(O)ccc3nc2-1` [TOPOTECAN], for which the IC50 in the assay with P388 came out at 45 nM; in assay [1], 40 nM; in assay [2], 440 nM; in assay [3], 440 nM; in the assay with RPMI8402 (human), 21 nM.
Consider `CN(C)CCNc1ccc2c(=O)n(CCN(C)C)c3c4cc5c(cc4ncc3c2c1)OCO5`, for which the Activity in the assay listed under Homo sapiens was above 20. For the same molecule, the IC50 was 60 nM in the assay with P388; 120 nM in assay [1]; 550 nM in assay [2]; 320 nM in assay [3]; 850 nM in the assay on RPMI8402 (human).
As to `CN(C)CCn1c(=O)c2ccc([N+](=O)[O-])cc2c2cnc3cc4c(cc3c21)OCO4`, the Activity in the assay listed under Homo sapiens stood at 0.1. The IC50 in the assay with P388 amounted to 5 nM; in assay [1] it was 5 nM; in assay [2], 4 nM; in assay [3], 5 nM; in the assay with RPMI8402 (human), 2 nM.
Take `CCCCn1c(=O)c2ccc(NCCN(C)C)cc2c2cnc3cc4c(cc3c21)OCO4`: in the assay filed under Homo sapiens, the Activity is above 20. The IC50 amounted to 1800 nM with P388; 3000 nM in assay [1]; 4500 nM in assay [2]; 3500 nM in assay [3]; 1800 nM in the assay on RPMI8402 (human).
`CN(C)CCn1c(=O)c2cc([N+](=O)[O-])ccc2c2cnc3cc4c(cc3c21)OCO4`: the Activity in the assay listed under Homo sapiens came to 0.2. In addition, the IC50 in the assay on P388 came to 9 nM; in assay [1] it was 26 nM; in assay [2], 25 nM; in assay [3], 25 nM; in the assay with RPMI8402 (human), 5 nM.
For `CCCCn1c(=O)c2cc(NCCN(C)C)ccc2c2cnc3cc4c(cc3c21)OCO4`, in the assay listed under Homo sapiens, the Activity was above 20. In addition, the IC50 with P388 was determined as 780 nM; in assay [1], 1700 nM; in assay [2], 3200 nM; in assay [3] it was 1700 nM; in the assay with RPMI8402 (human) it was 1570 nM.
Consider `CN(C)CCn1c(=O)c2ccc(NC(=O)CN(C)C)cc2c2cnc3cc4c(cc3c21)OCO4`, for which, in the assay filed under Homo sapiens, the Activity was above 20. For the same molecule, the IC50 with P388 was 35 nM; in assay [1], 36 nM; in assay [2], 190 nM; in assay [3], 120 nM; with RPMI8402 (human), 35 nM.
On to `CN(C)CCn1c(=O)c2cc(N)ccc2c2cnc3cc4c(cc3c21)OCO4`, for which the Activity in the assay listed under Homo sapiens was 8. Moreover, the IC50 in the assay on P388 is 40 nM; in assay [1], 230 nM; in assay [2], 280 nM; in assay [3], 330 nM; with RPMI8402 (human), 90 nM.
As to `CCCCn1c(=O)c2ccc(NC(=O)CN(C)C)cc2c2cnc3cc4c(cc3c21)OCO4`, in the assay filed under Homo sapiens, the Activity is above 20. Moreover, the IC50 in the assay on P388 worked out at 600 nM; in assay [1] it was 900 nM; in assay [2] it was 2000 nM; in assay [3] it was 1900 nM; in the assay on RPMI8402 (human) it was 300 nM.
Take `CC[C@@]1(O)C(=O)OCc2c1cc1n(c2=O)Cc2cc3ccccc3nc2-1` [CAMPTOTHECIN]: in the assay filed under Homo sapiens, the Activity worked out at 0.2. Moreover, the IC50 is 14 nM with P388 and 6 nM with RPMI8402 (human).
Consider `CCCCn1c(=O)c2cc(N)ccc2c2cnc3cc4c(cc3c21)OCO4`, for which the Activity in the assay listed under Homo sapiens was above 20. Moreover, the IC50 in the assay on P388 was determined as 280 nM; in assay [1], 3200 nM; in assay [2], 2500 nM; in assay [3] it was 3500 nM; in the assay with RPMI8402 (human), 1250 nM.
On to `CN(C)CCn1c(=O)c2ccc(N)cc2c2cnc3cc4c(cc3c21)OCO4`, for which the Activity in the assay listed under Homo sapiens was found to be 0.5. For the same molecule, the IC50 in the assay with P388 was 28 nM; in assay [1], 130 nM; in assay [2], 130 nM; in assay [3], 150 nM; in the assay with RPMI8402 (human) it was 33 nM.
For the molecule `CN(C)CCn1c(=O)c2cc(NC(=O)CN(C)C)ccc2c2cnc3cc4c(cc3c21)OCO4`, the Activity in the assay listed under Homo sapiens is above 20. The IC50 came to 100 nM in the assay on P388; 180 nM in assay [1]; 600 nM in assay [2]; 240 nM in assay [3]; 120 nM in the assay on RPMI8402 (human).
For the molecule `CCCCn1c(=O)c2cc([N+](=O)[O-])ccc2c2cnc3cc4c(cc3c21)OCO4`, the Activity in the assay filed under Homo sapiens is above 10. Moreover, the IC50 with P388 came out at 150 nM; in assay [1], 400 nM; in assay [2], 300 nM; in assay [3] it was 500 nM; with RPMI8402 (human), 2400 nM.
As for `CCCCn1c(=O)c2cc(NC(=O)CN(C)C)ccc2c2cnc3cc4c(cc3c21)OCO4`, the Activity in the assay listed under Homo sapiens was above 20. Besides, the IC50 in the assay with P388 was found to be 250 nM; in assay [1], 1500 nM; in assay [2], 2600 nM; in assay [3], 1600 nM; in the assay on RPMI8402 (human), 330 nM.
As for `CN(C)CCNc1ccc2c(c1)c(=O)n(CCN(C)C)c1c3cc4c(cc3ncc21)OCO4`, the Activity in the assay filed under Homo sapiens was above 20. In addition, the IC50 in the assay on P388 worked out at 40 nM; in assay [1], 50 nM; in assay [2], 410 nM; in assay [3] it was 300 nM; with RPMI8402 (human), 120 nM.
For `CCCCn1c(=O)c2ccc(N)cc2c2cnc3cc4c(cc3c21)OCO4`, the Activity in the assay listed under Homo sapiens is above 20. The IC50 in the assay with P388 is 6000 nM; in assay [1], 5800 nM; in assay [2], 2500 nM; in assay [3], 3500 nM; with RPMI8402 (human) it was 3500 nM.
